Results reported in ChEMBL document CHEMBL4613238, “Synthesis and biological activity of thieno[3,2-d]pyrimidines as potent JAK3 inhibitors for the treatment of idiopathic pulmonary fibrosis” (Bioorg Med Chem, 2020).
Blank lines part the entries; values can stand above or below the compound they belong to. Activity calls are given as the source filed them. No cut-off for these calls is given here.

How the values were obtained:
[1] = molecular target: T1, Tyrosine-protein kinase BTK (Homo sapiens, UniProt Q06187); experiment: Inhibition of BTK (unknown origin) by ADP-Glo kinase assay
T1 sequence (Q06187 whole entry): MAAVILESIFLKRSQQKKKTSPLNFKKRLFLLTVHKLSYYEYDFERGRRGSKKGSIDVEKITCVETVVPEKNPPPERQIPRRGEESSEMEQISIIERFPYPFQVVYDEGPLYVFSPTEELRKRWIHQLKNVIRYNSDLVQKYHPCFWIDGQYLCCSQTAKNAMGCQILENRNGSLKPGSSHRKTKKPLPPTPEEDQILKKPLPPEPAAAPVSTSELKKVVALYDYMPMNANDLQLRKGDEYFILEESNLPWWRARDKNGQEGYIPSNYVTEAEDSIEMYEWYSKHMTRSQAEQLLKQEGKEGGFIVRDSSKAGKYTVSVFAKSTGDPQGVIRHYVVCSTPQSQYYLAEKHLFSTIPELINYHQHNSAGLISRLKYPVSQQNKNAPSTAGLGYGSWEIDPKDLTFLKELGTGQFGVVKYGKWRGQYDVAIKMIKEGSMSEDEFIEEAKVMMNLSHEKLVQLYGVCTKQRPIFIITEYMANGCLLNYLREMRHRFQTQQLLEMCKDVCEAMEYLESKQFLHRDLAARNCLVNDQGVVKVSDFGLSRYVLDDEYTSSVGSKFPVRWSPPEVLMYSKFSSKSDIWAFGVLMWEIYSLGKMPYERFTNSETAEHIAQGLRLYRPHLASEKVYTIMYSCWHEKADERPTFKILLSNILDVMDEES
How it was run: (§1)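 ADP-Glo luminescent assay run at compound concentrations of 0.1, 1, 10, 100 and 1000 nM. The kinase reaction ran in 1× kinase buffer for 60 min at room temperature. ADP-Glo reagent was then added to stop the reaction and deplete ATP (40 min, RT), followed by detection reagent (30 min, RT) and a luminescence read. IC50s came from curve fitting; means of three experiments.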

[2] = molecular target: T2, Tyrosine-protein kinase JAK3 (Homo sapiens, UniProt P52333); experiment: Inhibition of recombinant human N-terminal GST-tagged JAK3 (781 to end residues) expressed in baculovirus infected Sf9 cells using poly (Glu,Tyr) 4:1 as substrate incubated for 60 mins in presence of ATP by ADP-Glo kinase assay; how it was run: as §1
T2 sequence (P52333 whole entry): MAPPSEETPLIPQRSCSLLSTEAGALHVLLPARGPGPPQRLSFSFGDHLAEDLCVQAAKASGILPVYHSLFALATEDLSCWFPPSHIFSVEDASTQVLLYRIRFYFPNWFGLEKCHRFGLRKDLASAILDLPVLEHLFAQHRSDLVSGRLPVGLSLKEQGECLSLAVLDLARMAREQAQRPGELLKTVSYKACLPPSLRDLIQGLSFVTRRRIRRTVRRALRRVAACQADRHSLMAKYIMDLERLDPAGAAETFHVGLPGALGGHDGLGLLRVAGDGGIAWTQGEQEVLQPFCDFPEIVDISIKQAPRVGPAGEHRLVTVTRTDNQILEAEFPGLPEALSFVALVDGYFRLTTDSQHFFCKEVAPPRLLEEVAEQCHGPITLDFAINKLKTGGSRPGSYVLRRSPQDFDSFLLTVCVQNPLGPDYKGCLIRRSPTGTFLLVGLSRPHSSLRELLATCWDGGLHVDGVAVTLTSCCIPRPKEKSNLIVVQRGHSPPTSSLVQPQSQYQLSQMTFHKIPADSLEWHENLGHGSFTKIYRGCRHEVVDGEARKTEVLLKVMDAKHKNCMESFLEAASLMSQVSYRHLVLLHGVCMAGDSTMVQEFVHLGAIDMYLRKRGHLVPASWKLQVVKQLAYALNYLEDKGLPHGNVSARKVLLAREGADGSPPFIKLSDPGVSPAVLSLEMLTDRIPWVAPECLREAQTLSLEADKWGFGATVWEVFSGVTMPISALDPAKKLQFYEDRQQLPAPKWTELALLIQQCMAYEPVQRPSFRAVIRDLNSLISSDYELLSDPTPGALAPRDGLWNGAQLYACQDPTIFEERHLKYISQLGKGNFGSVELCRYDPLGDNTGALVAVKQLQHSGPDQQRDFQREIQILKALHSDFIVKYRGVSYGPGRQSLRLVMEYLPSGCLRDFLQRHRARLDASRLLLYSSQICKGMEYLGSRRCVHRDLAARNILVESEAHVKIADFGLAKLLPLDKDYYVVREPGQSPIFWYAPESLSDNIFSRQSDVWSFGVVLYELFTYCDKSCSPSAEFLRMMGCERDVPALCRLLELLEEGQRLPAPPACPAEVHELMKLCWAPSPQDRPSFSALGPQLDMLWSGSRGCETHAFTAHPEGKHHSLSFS

[3] = Cytotoxicity against human NHBE cells assessed as reduction in cell viability by CCK8 assay; assay type: cell-based
How it was run: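 Human bronchial epithelial (HBE) cells were tested for growth inhibition by CCK-8 assay. IC50 values are means of three separate experiments.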

[4] = tested on: Mus musculus; experiment: Antifibrotic activity against bleomycin-induced pulmonary fibrosis C57BL/6J mouse model assessed as reduction in TNF-alpha expression in plasma at 60 mg/kg, po administered via gavage qd for 14 days at 3 days post bleomycin challenge by FACSCalibur flow cytometry; assay type: functional, organism-based
How it was run: (§2)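 Female C57BL/6J mice (5‒6 weeks, 20‒25 g) were given 33 μg bleomycin intratracheally in saline under isoflurane. From day 3 they received oral gavage once daily for 14 days, with saline containing 1.4% DMSO as vehicle; n=8 per group. Vena cava blood was heparinized and spun at 3000 rpm for 10 min, and plasma was stored at −20 °C. IL-6, IL-17A and TNF-α were measured by flow cytometry; mean ± SEM.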

[5] = tested on: Mus musculus; experiment: Antifibrotic activity against bleomycin-induced pulmonary fibrosis C57BL/6J mouse model assessed as reduction in alveolar septal swelling at 60 mg/kg, po administered via gavage qd for 14 days at 3 days post bleomycin challenge by hematoxylin and eosin staining based light microscopic analysis; assay type: functional, organism-based
How it was run: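 Intratracheal bleomycin (33 μg) was given to female C57BL/6J mice. Oral gavage started 3 days later and continued once daily for 14 days, with 1.4% DMSO saline as vehicle; n=8. Lungs were formalin-fixed for 24 h and paraffin-embedded. 5 μm sections were H&E-stained and examined by light microscopy at 200×.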

[6] = tested on: Mus musculus; experiment: Antifibrotic activity against bleomycin-induced pulmonary fibrosis C57BL/6J mouse model assessed as reduction in IL17A expression in plasma at 60 mg/kg, po administered via gavage qd for 14 days at 3 days post bleomycin challenge by FACSCalibur flow cytometry; assay type: functional, organism-based; how it was run: as §2
[7] = tested on: Mus musculus; experiment: Antifibrotic activity against bleomycin-induced pulmonary fibrosis C57BL/6J mouse model assessed as reduction in oxidative stress by measuring reduction in MDA level in plasma at 60 mg/kg, po administered via gavage qd for 14 days at 3 days post bleomycin challenge; assay type: functional, organism-based
How it was run: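 After 33 μg intratracheal bleomycin, female C57BL/6J mice were gavaged once daily for 14 days from day 3 (vehicle saline, 1.4% DMSO; n=8). MDA was measured in heparinized plasma with a kit by absorbance at 532 nm; mean ± SEM.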

[8] = tested on: Mus musculus; experiment: Antifibrotic activity against bleomycin-induced pulmonary fibrosis C57BL/6J mouse model assessed as reduction in IL6 expression in plasma at 60 mg/kg, po administered via gavage qd for 14 days at 3 days post bleomycin challenge by FACSCalibur flow cytometry; assay type: functional, organism-based; how it was run: as §2
[9] = tested on: Mus musculus; experiment: Antifibrotic activity against bleomycin-induced pulmonary fibrosis C57BL/6J mouse model assessed as reduction in lung coefficient at 60 mg/kg, po administered via gavage qd for 14 days at 3 days post bleomycin challenge; assay type: functional, organism-based
How it was run: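 Bleomycin was given intratracheally (33 μg) to female C57BL/6J mice, 5‒6 weeks old. Daily oral gavage followed for 14 days from day 3, with 1.4% DMSO saline vehicle; n=8 per group. Fresh lungs were weighed and lung index was calculated as lung weight/body weight × 100.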

[10] = molecular target: T1, Tyrosine-protein kinase BTK; experiment: Inhibition of BTK (unknown origin)
[11] = molecular target: Epidermal growth factor receptor (Homo sapiens, UniProt P00533); experiment: Inhibition of EGFR (unknown origin)
Epidermal growth factor receptor, sequence (P00533 whole entry): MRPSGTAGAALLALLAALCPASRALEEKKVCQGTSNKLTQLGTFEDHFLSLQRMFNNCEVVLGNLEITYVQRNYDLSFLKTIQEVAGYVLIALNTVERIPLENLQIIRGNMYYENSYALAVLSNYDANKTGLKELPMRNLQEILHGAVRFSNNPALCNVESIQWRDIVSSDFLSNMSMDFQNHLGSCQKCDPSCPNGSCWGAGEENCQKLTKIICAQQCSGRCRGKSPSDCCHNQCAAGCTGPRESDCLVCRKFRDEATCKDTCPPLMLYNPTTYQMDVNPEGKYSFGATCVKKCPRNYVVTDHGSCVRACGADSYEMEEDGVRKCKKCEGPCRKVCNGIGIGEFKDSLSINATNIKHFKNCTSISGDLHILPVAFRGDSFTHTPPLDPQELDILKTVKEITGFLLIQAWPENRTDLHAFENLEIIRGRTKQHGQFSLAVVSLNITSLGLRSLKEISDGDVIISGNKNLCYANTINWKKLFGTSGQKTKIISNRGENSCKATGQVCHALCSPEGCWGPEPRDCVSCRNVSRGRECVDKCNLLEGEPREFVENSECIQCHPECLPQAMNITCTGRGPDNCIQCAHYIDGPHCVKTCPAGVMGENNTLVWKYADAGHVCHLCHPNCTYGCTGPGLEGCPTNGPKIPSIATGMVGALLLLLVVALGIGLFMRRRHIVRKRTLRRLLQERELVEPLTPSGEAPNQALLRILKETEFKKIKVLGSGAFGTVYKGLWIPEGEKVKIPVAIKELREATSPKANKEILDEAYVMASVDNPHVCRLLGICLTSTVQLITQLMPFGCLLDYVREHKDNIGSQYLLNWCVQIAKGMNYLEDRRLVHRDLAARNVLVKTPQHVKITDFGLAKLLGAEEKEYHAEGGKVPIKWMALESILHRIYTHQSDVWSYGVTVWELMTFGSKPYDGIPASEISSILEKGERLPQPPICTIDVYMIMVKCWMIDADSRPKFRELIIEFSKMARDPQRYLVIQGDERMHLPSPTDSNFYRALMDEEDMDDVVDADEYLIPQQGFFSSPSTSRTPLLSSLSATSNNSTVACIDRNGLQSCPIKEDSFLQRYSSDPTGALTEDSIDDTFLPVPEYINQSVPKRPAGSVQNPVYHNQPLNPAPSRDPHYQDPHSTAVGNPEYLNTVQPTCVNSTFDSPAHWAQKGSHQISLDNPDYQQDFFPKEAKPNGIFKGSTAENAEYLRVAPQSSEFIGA

[12] = molecular target: T2, Tyrosine-protein kinase JAK3; experiment: Inhibition of JAK3 (unknown origin)

IC50 [1]: > 0.1 µM
IC50 [2]: 0.0594 µM
Compound: C=CC(=O)Nc1cccc(Nc2nc(Nc3ccc(CN4CCOCC4)cc3)nc3ccsc23)c1
IC50 [3]: 8.27 µM

IC50 [1]: > 0.1 µM
IC50 [2]: 0.046 µM
Compound: C=CC(=O)Nc1cccc(Oc2nc(Nc3ccc(SCCCN4CCOCC4)cc3)nc3ccsc23)c1
IC50 [3]: > 40 µM

More lines, now with the values behind:

Compound: C=CC(=O)Nc1cccc(Nc2nc(Nc3ccc(OCCOC)cc3)ncc2F)c1 [SPEBRUTINIB]
IC50 [2]: 0.0665 µM

Compound: COc1cc2ncnc(Nc3ccc(F)c(Cl)c3)c2cc1OCCCN1CCOCC1
Activity [4]: Active
Activity [5]: Active
Activity [6]: Active
Activity [7]: Active
Activity [8]: Active
Activity [9]: Active

Compound: C=CC(=O)Nc1cccc(Nc2nc(Nc3ccc(NC(=O)CN4CCOCC4)cc3)ncc2Cl)c1
IC50 [10]: < 0.01 µM
IC50 [11]: < 0.01 µM
IC50 [12]: < 0.01 µM
